ChEMBL document CHEMBL3632558, “Synthesis, antimycobacterial and antibacterial activity of l-[(1R,2S)-2-fluorocyclopropyl]naphthyridone derivatives containing an oxime-functionalized pyrrolidine moiety” (2015)
Converted amounts (≈) assume the structure as drawn.

Legend:
Type in all cases: functional
Streptococcus pneumoniae = assay: Antibacterial activity against Streptococcus pneumoniae ATCC 19615 after 18 to 24 hrs
Outline: (§1)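 MIC by standard NCCLS reference procedure (M100-S11); lowest concentration of compound inhibiting visible bacterial growth after incubation at 35 °C for 18–24 h, read as complete inhibition of growth. Ciprofloxacin, levofloxacin and moxifloxacin run alongside as reference agents.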

Enterococcus faecalis [1] = assay: Antibacterial activity against Enterococcus faecalis 14-2 after 18 to 24 hrs; outline: as §1
Staphylococcus aureus [2] = assay: Antibacterial activity against methicillin-sensitive Staphylococcus aureus 14-1 after 18 to 24 hrs; outline: as §1
Pseudomonas aeruginosa [3] = assay: Antibacterial activity against Pseudomonas aeruginosa 14-9 after 18 to 24 hrs; outline: as §1
Pseudomonas aeruginosa [4] = assay: Antibacterial activity against Pseudomonas aeruginosa 14-16 after 18 to 24 hrs; outline: as §1
Klebsiella pneumoniae [5] = assay: Antibacterial activity against Klebsiella pneumoniae 14-3 after 18 to 24 hrs; outline: as §1
Enterococcus faecium [6] = assay: Antibacterial activity against Enterococcus faecium 14-1 after 18 to 24 hrs; outline: as §1
Klebsiella pneumoniae [7] = assay: Antibacterial activity against Klebsiella pneumoniae 14-2 after 18 to 24 hrs; outline: as §1
Staphylococcus aureus [8] = assay: Antibacterial activity against methicillin-resistant Staphylococcus aureus 14-5 after 18 to 24 hrs
Staphylococcus aureus [9] = assay: Antibacterial activity against methicillin-sensitive Staphylococcus aureus 14-4 after 18 to 24 hrs; outline: as §1
Escherichia coli [10] = assay: Antibacterial activity against Escherichia coli ATCC 25922 after 18 to 24 hrs; outline: as §1
Escherichia coli [11] = assay: Antibacterial activity against Escherichia coli 14-1 after 18 to 24 hrs; outline: as §1
[12] = system: Staphylococcus epidermidis; assay: Antibacterial activity against methicillin-resistant Staphylococcus epidermidis 14-39 after 18 to 24 hrs
Klebsiella pneumoniae [13] = assay: Antibacterial activity against ESBL-positive Klebsiella pneumoniae 14-19 after 18 to 24 hrs; outline: as §1
Staphylococcus aureus [14] = assay: Antibacterial activity against methicillin-resistant Staphylococcus aureus 14-4 after 18 to 24 hrs
Staphylococcus aureus [15] = assay: Antibacterial activity against methicillin-sensitive Staphylococcus aureus 14-2 after 18 to 24 hrs; outline: as §1
Enterococcus faecium [16] = assay: Antibacterial activity against Enterococcus faecium 14-2 after 18 to 24 hrs; outline: as §1
[17] = system: Mycobacterium tuberculosis; assay: Antimycobacterial activity against Mycobacterium tuberculosis H37Rv ATCC 27294 by alamar blue assay
Outline: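 Microplate Alamar Blue Assay; MIC is the lowest concentration giving ≥90% reduction in fluorescence relative to the mean of replicate bacterium-only controls. MDR strain 6133 is resistant to isoniazid and rifampicin.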

Staphylococcus aureus [18] = assay: Antibacterial activity against methicillin-sensitive Staphylococcus aureus 14-3 after 18 to 24 hrs; outline: as §1
Enterococcus faecium [19] = assay: Antibacterial activity against Enterococcus faecium 14-6 after 18 to 24 hrs; outline: as §1
Escherichia coli [20] = assay: Antibacterial activity against ESBL-positive Escherichia coli 14-2 after 18 to 24 hrs; outline: as §1
Klebsiella pneumoniae [21] = assay: Antibacterial activity against Klebsiella pneumoniae 14-1 after 18 to 24 hrs; outline: as §1
Staphylococcus aureus [22] = assay: Antibacterial activity against Staphylococcus aureus CMCC 26003 after 18 to 24 hrs; outline: as §1
Pseudomonas aeruginosa [23] = assay: Antibacterial activity against Pseudomonas aeruginosa 14-15 after 18 to 24 hrs; outline: as §1
Pseudomonas aeruginosa [24] = assay: Antibacterial activity against Pseudomonas aeruginosa 14-14 after 18 to 24 hrs; outline: as §1
[25] = system: Staphylococcus epidermidis; assay: Antibacterial activity against methicillin-sensitive Staphylococcus epidermidis 14-2 after 18 to 24 hrs; outline: as §1
[26] = system: Staphylococcus epidermidis; assay: Antibacterial activity against methicillin-resistant Staphylococcus epidermidis 14-37 after 18 to 24 hrs
Klebsiella pneumoniae [27] = assay: Antibacterial activity against ESBL-positive Klebsiella pneumoniae 14-18 after 18 to 24 hrs; outline: as §1
Klebsiella pneumoniae [28] = assay: Antibacterial activity against ESBL-positive Klebsiella pneumoniae 14-17 after 18 to 24 hrs; outline: as §1
[29] = system: Staphylococcus epidermidis; assay: Antibacterial activity against methicillin-resistant Staphylococcus epidermidis 14-22 after 18 to 24 hrs
Escherichia coli [30] = assay: Antibacterial activity against Escherichia coli 14-2 after 18 to 24 hrs; outline: as §1
Pseudomonas aeruginosa [31] = assay: Antibacterial activity against Pseudomonas aeruginosa ATCC 27853 after 18 to 24 hrs; outline: as §1
Klebsiella pneumoniae [32] = assay: Antibacterial activity against Klebsiella pneumoniae 14-4 after 18 to 24 hrs; outline: as §1
[33] = system: Staphylococcus epidermidis; assay: Antibacterial activity against methicillin-resistant Staphylococcus epidermidis 14-21 after 18 to 24 hrs
Enterococcus faecium [34] = assay: Antibacterial activity against Enterococcus faecium 14-5 after 18 to 24 hrs; outline: as §1
Enterococcus faecalis [35] = assay: Antibacterial activity against Enterococcus faecalis 14-1 after 18 to 24 hrs; outline: as §1
Escherichia coli [36] = assay: Antibacterial activity against ESBL-positive Escherichia coli 14-1 after 18 to 24 hrs; outline: as §1
Pseudomonas aeruginosa [37] = assay: Antibacterial activity against Pseudomonas aeruginosa 14-19 after 18 to 24 hrs; outline: as §1

NCC1CN(c2nc3c(cc2F)c(=O)c(C(=O)O)cn3[C@@H]2C[C@@H]2F)C/C1=N\OCc1ccc(Br)cc1 (some centres undefined)
MIC (Streptococcus pneumoniae): < 0.008 mg/L
MIC (Enterococcus faecalis [1]): 0.125 mg/L (≈ 0.222 µM)
MIC (Staphylococcus aureus [2]): 2 mg/L (≈ 3.56 µM)
MIC (Pseudomonas aeruginosa [3]): 8 mg/L (≈ 14.2 µM)
MIC (Pseudomonas aeruginosa [4]): 8 mg/L (≈ 14.2 µM)
MIC (Klebsiella pneumoniae [5]): 128 mg/L (≈ 228 µM)
MIC (Enterococcus faecium [6]): 2 mg/L (≈ 3.56 µM)
MIC (Klebsiella pneumoniae [7]): 128 mg/L (≈ 228 µM)
MIC (Staphylococcus aureus [8]): 16 mg/L (≈ 28.5 µM)
MIC (Staphylococcus aureus [9]): < 0.008 mg/L
MIC (Escherichia coli [10]): 0.125 mg/L (≈ 0.222 µM)
MIC (Escherichia coli [11]): 64 mg/L (≈ 114 µM)
MIC [12]: 8 mg/L (≈ 14.2 µM)
MIC (Klebsiella pneumoniae [13]): > 128 mg/L
MIC (Staphylococcus aureus [14]): 16 mg/L (≈ 28.5 µM)
MIC (Staphylococcus aureus [15]): < 0.008 mg/L
MIC (Enterococcus faecium [16]): 2 mg/L (≈ 3.56 µM)
MIC90 [17]: 0.375 mg/L (≈ 0.667 µM)
MIC (Staphylococcus aureus [18]): 0.015 mg/L (≈ 0.0267 µM)
MIC (Enterococcus faecium [19]): 16 mg/L (≈ 28.5 µM)
MIC (Escherichia coli [20]): 64 mg/L (≈ 114 µM)
MIC (Klebsiella pneumoniae [21]): 128 mg/L (≈ 228 µM)
MIC (Staphylococcus aureus [22]): < 0.008 mg/L
MIC (Pseudomonas aeruginosa [23]): 8 mg/L (≈ 14.2 µM)
MIC (Pseudomonas aeruginosa [24]): 8 mg/L (≈ 14.2 µM)
MIC [25]: 16 mg/L (≈ 28.5 µM)
MIC [26]: 16 mg/L (≈ 28.5 µM)
MIC (Klebsiella pneumoniae [27]): 8 mg/L (≈ 14.2 µM)
MIC (Klebsiella pneumoniae [28]): 8 mg/L (≈ 14.2 µM)
MIC [29]: 2 mg/L (≈ 3.56 µM)
MIC (Escherichia coli [30]): 64 mg/L (≈ 114 µM)
MIC (Pseudomonas aeruginosa [31]): 4 mg/L (≈ 7.11 µM)
MIC (Klebsiella pneumoniae [32]): 128 mg/L (≈ 228 µM)
MIC [33]: 4 mg/L (≈ 7.11 µM)
MIC (Enterococcus faecium [34]): 8 mg/L (≈ 14.2 µM)
MIC (Enterococcus faecalis [35]): 32 mg/L (≈ 56.9 µM)
MIC (Escherichia coli [36]): 4 mg/L (≈ 7.11 µM)
MIC (Pseudomonas aeruginosa [37]): 16 mg/L (≈ 28.5 µM)

NCC1CN(c2nc3c(cc2F)c(=O)c(C(=O)O)cn3[C@@H]2C[C@@H]2F)C/C1=N\OCc1ccc2c(c1)OCO2 (some centres undefined)
MIC (Streptococcus pneumoniae): 0.03 mg/L (≈ 0.0569 µM)
MIC (Enterococcus faecalis [1]): < 0.008 mg/L
MIC (Staphylococcus aureus [2]): 4 mg/L (≈ 7.58 µM)
MIC (Pseudomonas aeruginosa [3]): 8 mg/L (≈ 15.2 µM)
MIC (Pseudomonas aeruginosa [4]): 8 mg/L (≈ 15.2 µM)
MIC (Klebsiella pneumoniae [5]): 128 mg/L (≈ 243 µM)
MIC (Enterococcus faecium [6]): 1 mg/L (≈ 1.9 µM)
MIC (Klebsiella pneumoniae [7]): 128 mg/L (≈ 243 µM)
MIC (Staphylococcus aureus [8]): 8 mg/L (≈ 15.2 µM)
MIC (Staphylococcus aureus [9]): < 0.008 mg/L
MIC (Escherichia coli [10]): < 0.008 mg/L
MIC (Escherichia coli [11]): 32 mg/L (≈ 60.7 µM)
MIC [12]: 8 mg/L (≈ 15.2 µM)
MIC (Klebsiella pneumoniae [13]): 128 mg/L (≈ 243 µM)
MIC (Staphylococcus aureus [14]): 16 mg/L (≈ 30.3 µM)
MIC (Staphylococcus aureus [15]): < 0.008 mg/L
MIC (Enterococcus faecium [16]): 1 mg/L (≈ 1.9 µM)
MIC90 [17]: < 0.25 mg/L
MIC (Staphylococcus aureus [18]): 8 mg/L (≈ 15.2 µM)
MIC (Enterococcus faecium [19]): 4 mg/L (≈ 7.58 µM)
MIC (Escherichia coli [20]): 64 mg/L (≈ 121 µM)
MIC (Klebsiella pneumoniae [21]): 128 mg/L (≈ 243 µM)
MIC (Staphylococcus aureus [22]): < 0.008 mg/L
MIC (Pseudomonas aeruginosa [23]): 8 mg/L (≈ 15.2 µM)
MIC (Pseudomonas aeruginosa [24]): 8 mg/L (≈ 15.2 µM)
MIC [25]: 32 mg/L (≈ 60.7 µM)
MIC [26]: 6 mg/L (≈ 11.4 µM)
MIC (Klebsiella pneumoniae [27]): 4 mg/L (≈ 7.58 µM)
MIC (Klebsiella pneumoniae [28]): 8 mg/L (≈ 15.2 µM)
MIC [29]: 4 mg/L (≈ 7.58 µM)
MIC (Escherichia coli [30]): 32 mg/L (≈ 60.7 µM)
MIC (Pseudomonas aeruginosa [31]): 8 mg/L (≈ 15.2 µM)
MIC (Klebsiella pneumoniae [32]): 128 mg/L (≈ 243 µM)
MIC [33]: 4 mg/L (≈ 7.58 µM)
MIC (Enterococcus faecium [34]): 8 mg/L (≈ 15.2 µM)
MIC (Enterococcus faecalis [35]): 16 mg/L (≈ 30.3 µM)
MIC (Escherichia coli [36]): 8 mg/L (≈ 15.2 µM)
MIC (Pseudomonas aeruginosa [37]): 8 mg/L (≈ 15.2 µM)

CC1(CN)CN(c2nc3c(cc2F)c(=O)c(C(=O)O)cn3[C@@H]2C[C@@H]2F)C/C1=N\OCc1ccccc1 (some centres undefined)
MIC (Streptococcus pneumoniae): < 0.008 mg/L
MIC (Enterococcus faecalis [1]): 0.25 mg/L (≈ 0.503 µM)
MIC (Staphylococcus aureus [2]): 2 mg/L (≈ 4.02 µM)
MIC (Pseudomonas aeruginosa [3]): 16 mg/L (≈ 32.2 µM)
MIC (Pseudomonas aeruginosa [4]): 32 mg/L (≈ 64.3 µM)
MIC (Klebsiella pneumoniae [5]): 128 mg/L (≈ 257 µM)
MIC (Enterococcus faecium [6]): 4 mg/L (≈ 8.04 µM)
MIC (Klebsiella pneumoniae [7]): > 128 mg/L
MIC (Staphylococcus aureus [8]): 4 mg/L (≈ 8.04 µM)
MIC (Staphylococcus aureus [9]): < 0.008 mg/L
MIC (Escherichia coli [10]): 0.125 mg/L (≈ 0.251 µM)
MIC (Escherichia coli [11]): > 128 mg/L
MIC [12]: 16 mg/L (≈ 32.2 µM)
MIC (Klebsiella pneumoniae [13]): 64 mg/L (≈ 129 µM)
MIC (Staphylococcus aureus [14]): 8 mg/L (≈ 16.1 µM)
MIC (Staphylococcus aureus [15]): < 0.008 mg/L
MIC (Enterococcus faecium [16]): 4 mg/L (≈ 8.04 µM)
MIC90 [17]: 0.514 mg/L (≈ 1.03 µM)
MIC (Staphylococcus aureus [18]): < 0.008 mg/L
MIC (Enterococcus faecium [19]): 8 mg/L (≈ 16.1 µM)
MIC (Escherichia coli [20]): > 128 mg/L
MIC (Klebsiella pneumoniae [21]): 128 mg/L (≈ 257 µM)
MIC (Staphylococcus aureus [22]): < 0.008 mg/L
MIC (Pseudomonas aeruginosa [23]): 32 mg/L (≈ 64.3 µM)
MIC (Pseudomonas aeruginosa [24]): 32 mg/L (≈ 64.3 µM)
MIC [25]: 16 mg/L (≈ 32.2 µM)
MIC [26]: 16 mg/L (≈ 32.2 µM)
MIC (Klebsiella pneumoniae [27]): 32 mg/L (≈ 64.3 µM)
MIC (Klebsiella pneumoniae [28]): 16 mg/L (≈ 32.2 µM)
MIC [29]: 4 mg/L (≈ 8.04 µM)
MIC (Escherichia coli [30]): > 128 mg/L
MIC (Pseudomonas aeruginosa [31]): 8 mg/L (≈ 16.1 µM)
MIC (Klebsiella pneumoniae [32]): > 128 mg/L
MIC [33]: 4 mg/L (≈ 8.04 µM)
MIC (Enterococcus faecium [34]): 8 mg/L (≈ 16.1 µM)
MIC (Enterococcus faecalis [35]): 32 mg/L (≈ 64.3 µM)
MIC (Escherichia coli [36]): 8 mg/L (≈ 16.1 µM)
MIC (Pseudomonas aeruginosa [37]): 8 mg/L (≈ 16.1 µM)
